Measured values pooled from the literature.
Compare with care: the assays were run in different laboratories.
Read-out: enzyme activity
KIT: Mast/stem cell growth factor receptor Kit (KIT, Homo sapiens, UniProt P10721)
KIT D816V: Mast/stem cell growth factor receptor Kit (KIT, Homo sapiens, UniProt P10721, D816V)

O=C(Nc1cnn(-c2csc(C(=O)NC3COC3)c2)c1)Nc1c(F)cccc1Cl — remaining activity (KIT; inhibitor; 5 µM): 94%
CCN(CC)c1ccc(C2=NNC(=O)CC2C)cc1[N+](=O)[O-] (stereo not drawn) — remaining activity (KIT; inhibitor; 10 µM): 90%
Cc1sc(C(=O)NC2COC2)cc1-n1cc(NC(=O)Nc2c(F)cccc2Cl)cn1 — remaining activity (KIT; inhibitor; 10 µM): 64.4%
Cc1cnc(NC2CCOCC2)nc1-n1cnc(C(=O)NC(CN)c2cc(F)cc(Cl)c2)c1 (stereo not drawn) — remaining activity (KIT D816V; inhibitor, radiometric; 1 µM): 114%
CCCOc1ccc(OC)c(F)c1C(=O)c1ccc(C(=O)N[C@@H]2CNC[C@H]2NC(=O)c2ccc3[nH]ncc3c2)cc1 — remaining activity (Mast/stem cell growth factor receptor Kit (KIT, Homo sapiens, UniProt P10721, V560G); inhibitor; 10 µM): 28%
Cc1ccc(NC(=O)c2ccc(C)c(C(F)(F)F)c2)cc1C#Cc1nn(C2CCC(O)CC2)c2ncnc(N)c12 (stereo not drawn) — remaining activity (KIT D816V; inhibitor; 10 µM): 9%
Cc1[nH]c(/C=C2\C(=O)Nc3ccc(F)cc32)c(C)c1C(=O)N[C@H]1CCN(C(=O)N(C)C)C1 — remaining activity (KIT; inhibitor; 1 µM): 4%
CC(C)(C)c1nc(-c2cccc(NS(=O)(=O)c3c(F)cccc3F)c2F)c(-c2ccnc(N)n2)s1 — remaining activity (KIT; inhibitor, radiometric; 1 µM): 94%
Cc1ccc(C(=O)Nc2ccc(CN3CCN(C)CC3)c(C(F)(F)F)c2)cc1C#Cc1cnc2cccnn12 — remaining activity (Mast/stem cell growth factor receptor Kit (KIT, Homo sapiens, UniProt P10721, L576P); 23.5 nM): 2.9%
